Laboratory results published in ChEMBL document CHEMBL4828738, “Design, synthesis and evaluation of novel 5-phenylthiophene derivatives as potent fungicidal of Candida albicans and antifungal reagents of fluconazole-resistant fungi” (Eur J Med Chem, 2021).
≈ marks a conversion by molar mass, not a printed value.

Key:
Nakaseomyces glabratus = experiment: Antifungal activity against Candida glabrata assessed as fungal growth inhibition by CLSI protocol based method; format: functional
Candida albicans [1] = experiment: Antifungal activity against fluconazole-resistant Candida albicans 904 assessed as fungal growth inhibition by CLSI protocol based method
Candida albicans [2] = experiment: Antifungal activity against fluconazole-resistant Candida albicans 632 assessed as fungal growth inhibition by CLSI protocol based method
Candida albicans [3] = experiment: Antifungal activity against fluconazole-resistant Candida albicans 103 assessed as fungal growth inhibition by CLSI protocol based method
Candida albicans [4] = experiment: Anti-biofilm activity in Candida albicans CPCC400616 assessed as inhibition of biofilm formation incubated for 18 hrs by XTT assay; format: functional
Outline: (§1)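 C. albicans CPCC400616 suspension placed in wells at 37 °C. Non-adherent cells and medium were removed at 3, 6, 18 or 24 h and wells washed with PBS. Compounds were added at a range of concentrations in fresh RPMI 1640 and incubated a further 24 h at 37 °C. Biofilm metabolic activity was read by XTT reduction.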

Candida albicans [5] = experiment: Antifungal activity against Candida albicans CPCC400616 assessed as fungal growth inhibition by CLSI protocol based method; format: functional
Candida tropicalis = experiment: Antifungal activity against Candida tropicalis CGMCC 2.3739 assessed as fungal growth inhibition by CLSI protocol based method; format: functional
THLE-2 = experiment: Cytotoxicity against human THLE-2 cells assessed as reduction in cell viability measured after 96 hrs by MTT assay; format: ADME, cell-based; settings: THLE-2, 96 h
MCF7 = experiment: Cytotoxicity against human MCF7 cells assessed as reduction in cell viability measured after 96 hrs by MTT assay; format: ADME, cell-based; settings: MCF7, 96 h
Candida albicans [6] = experiment: Fungicidal activity against Candida albicans ATCC SC5314 assessed as inhibition of visible fungal growth measured after 48 hrs; format: functional
Candida albicans [7] = experiment: Anti-biofilm activity in Candida albicans CPCC400616 assessed as inhibition of biofilm formation incubated for 6 hrs by XTT assay; format: functional; outline: as §1
[8] = Metabolic stability in human plasma assessed as parent compound remaining after 60 mins by LC-MS/MS analysis; format: ADME, cell-free; settings: read-out: Stability
Pichia kudriavzevii = experiment: Antifungal activity against Candida krusei GIM2.1 assessed as fungal growth inhibition by CLSI protocol based method; format: functional
Candida albicans [9] = experiment: Anti-biofilm activity in Candida albicans CPCC400616 assessed as inhibition of biofilm formation incubated for 3 hrs by XTT assay; format: functional; outline: as §1
Cryptococcus neoformans = experiment: Antifungal activity against Cryptococcus neoformans CGMCC2.3161 assessed as fungal growth inhibition by CLSI protocol based method; format: functional
A549 = experiment: Cytotoxicity against human A549 cells assessed as reduction in cell viability measured after 96 hrs by MTT assay; format: ADME, cell-based; settings: A549, 96 h
Candida albicans [10] = experiment: Antifungal activity against fluconazole-resistant Candida albicans 100 assessed as fungal growth inhibition by CLSI protocol based method
[11] = Metabolic stability in human plasma assessed as parent compound remaining after 120 mins by LC-MS/MS analysis; format: ADME, cell-free; settings: read-out: Stability
Candida albicans [12] = experiment: Anti-biofilm activity in Candida albicans CPCC400616 assessed as inhibition of biofilm formation incubated for 24 hrs by XTT assay; format: functional; outline: as §1
Candida albicans [13] = experiment: Antifungal activity against fluconazole-resistant Candida albicans 901 assessed as fungal growth inhibition by CLSI protocol based method
[14] = Metabolic stability in human plasma assessed as half life after 60 mins by LC-MS/MS analysis; format: ADME, cell-free
Candida parapsilosis = experiment: Antifungal activity against Candida parapsilosis GIM2.190 assessed as fungal growth inhibition by CLSI protocol based method; format: functional; settings: Lodderomyces parapsilosis
Candida albicans [15] = experiment: Antifungal activity against fluconazole-resistant Candida albicans 311 assessed as fungal growth inhibition by CLSI protocol based method
Candida albicans [16] = experiment: Antifungal activity against Candida albicans ATCC SC5314 assessed as fungal growth inhibition by CLSI protocol based method; format: functional
[17] = biological target: T1, Lanosterol 14-alpha demethylase (Candida albicans (strain SC5314 / ATCC MYA-2876) (Yeast), UniProt P10613); experiment: Inhibition of CYP51 in Candida albicans assessed as 14alpha-methylfecosterol level at 0.015 ug/ml measured after 18 hrs by GC-MS analysis relative to control; design: scale not given: the % may be the effect or the level left; settings: at 0.015 µg/mL
T1 sequence (P10613 whole entry): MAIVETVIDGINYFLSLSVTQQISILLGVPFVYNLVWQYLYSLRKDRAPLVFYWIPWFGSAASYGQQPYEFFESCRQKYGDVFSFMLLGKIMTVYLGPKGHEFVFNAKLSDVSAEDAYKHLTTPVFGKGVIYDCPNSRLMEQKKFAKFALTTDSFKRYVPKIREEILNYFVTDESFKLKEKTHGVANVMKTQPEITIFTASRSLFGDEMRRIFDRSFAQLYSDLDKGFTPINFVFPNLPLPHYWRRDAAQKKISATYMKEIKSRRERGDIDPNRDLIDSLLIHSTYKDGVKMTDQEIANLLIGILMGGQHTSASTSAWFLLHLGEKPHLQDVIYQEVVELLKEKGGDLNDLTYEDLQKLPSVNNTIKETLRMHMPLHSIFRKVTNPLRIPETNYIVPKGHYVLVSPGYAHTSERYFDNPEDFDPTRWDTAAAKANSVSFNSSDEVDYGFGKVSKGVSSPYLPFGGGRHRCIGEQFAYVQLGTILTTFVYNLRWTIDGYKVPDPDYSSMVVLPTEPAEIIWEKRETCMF

[18] = biological target: T1, Lanosterol 14-alpha demethylase; experiment: Inhibition of CYP51 in Candida albicans assessed as Eburicol level at 0.015 ug/ml measured after 18 hrs by GC-MS analysis relative to control; design: scale not given: the % may be the effect or the level left; settings: at 0.015 µg/mL
Candida albicans [19] = experiment: Anti-biofilm activity in Candida albicans CPCC400616 assessed as inhibition of biofilm formation measured up to 24 hrs by XTT assay; format: functional, organism-based; settings: time hrs <=24
Outline: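 C. albicans CPCC400616 suspension allowed to adhere in 96-well plates at 37 °C; non-adherent cells and medium removed after 3, 6, 18 or 24 h. Wells washed with PBS, compounds added at graded concentrations in fresh RPMI 1640, then incubated a further 24 h at 37 °C. Biofilm quantified semiquantitatively by XTT reduction. SMIC50 is the concentration inhibiting biofilm metabolic activity by 50%.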

[20] = biological target: T1, Lanosterol 14-alpha demethylase; experiment: Inhibition of CYP51 in Candida albicans assessed as lanosterol level at 0.015 ug/ml measured after 18 hrs by GC-MS analysis relative to control; design: scale not given: the % may be the effect or the level left; settings: at 0.015 µg/mL
[21] = biological target: T1, Lanosterol 14-alpha demethylase; experiment: Inhibition of CYP51 in Candida albicans assessed as Ergosterol level at 0.015 ug/ml measured after 18 hrs by GC-MS analysis (reference value: 96.93 %); design: scale not given: the % may be the effect or the level left; settings: at 0.015 µg/mL
Candida albicans [22] = experiment: Fungicidal activity in Candida albicans CPCC400616 assessed as reduction in viable colony formation measured within 16 hrs by time kill assay; format: functional; settings: time hrs <16
Outline: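 Diluted samples were plated on PDA and incubated 24 h at 35 °C. CFU were counted and log10 CFU/mL was plotted against time. Detection limit was 100 CFU/mL. Run in triplicate.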

Candida albicans [23] = experiment: Fungicidal activity in Candida albicans CPCC400616 assessed as reduction in viable colony formation measured after 24 hrs by time kill assay; format: functional, organism-based
[24] = biological target: T1, Lanosterol 14-alpha demethylase; experiment: Inhibition of CYP51 in Candida albicans assessed as other sterols level at 0.015 ug/ml measured after 18 hrs by GC-MS analysis relative to control; design: scale not given: the % may be the effect or the level left; settings: at 0.015 µg/mL
[25] = biological target: T1, Lanosterol 14-alpha demethylase; experiment: Inhibition of CYP51 in Candida albicans assessed as Eburicol level at 0.25 ug/ml measured after 18 hrs by GC-MS analysis relative to control; design: scale not given: the % may be the effect or the level left; settings: at 0.25 µg/mL
[26] = biological target: T1, Lanosterol 14-alpha demethylase; experiment: Inhibition of CYP51 in Candida albicans assessed as lanosterol level at 0.25 ug/ml measured after 18 hrs by GC-MS analysis relative to control; design: scale not given: the % may be the effect or the level left; settings: at 0.25 µg/mL
[27] = biological target: T1, Lanosterol 14-alpha demethylase; experiment: Inhibition of CYP51 in Candida albicans assessed as 14alpha-methylfecosterol level at 0.25 ug/ml measured after 18 hrs by GC-MS analysis relative to control; design: scale not given: the % may be the effect or the level left; settings: at 0.25 µg/mL
[28] = biological target: T1, Lanosterol 14-alpha demethylase; experiment: Inhibition of CYP51 in Candida albicans assessed as ergosterol level at 0.25 ug/ml after 18 hrs by GC-MS analysis (reference value: 96.93 %); design: scale not given: the % may be the effect or the level left; settings: at 0.25 µg/mL
[29] = biological target: T1, Lanosterol 14-alpha demethylase; experiment: Inhibition of CYP51 in Candida albicans assessed as other sterols level at 0.25 ug/ml measured after 18 hrs by GC-MS analysis relative to control; design: scale not given: the % may be the effect or the level left; settings: at 0.25 µg/mL

Row | SMILES | MIC (Nakaseomyces glabratus) | MIC (Candida albicans [1]) | MIC (Candida albicans [2]) | MIC (Candida albicans [3]) | MBIC50 (Candida albicans [4]) | MIC (Candida albicans [5]) | MIC (Candida tropicalis) | IC50 (THLE-2) | IC50 (MCF7) | MFC (Candida albicans [6]) | MBIC50 (Candida albicans [7]) | MIC (Pichia kudriavzevii) | MBIC50 (Candida albicans [9]) | MIC (Cryptococcus neoformans) | IC50 (A549) | MIC (Candida albicans [10]) | MBIC50 (Candida albicans [12]) | MIC (Candida albicans [13]) | MIC (Candida parapsilosis) | MIC (Candida albicans [16]) | also measured
1 | O=C(NC(Cn1ccnc1)C(=O)c1cccc(F)c1)c1ccc(-c2ccc(Cl)cc2)s1 (stereo unspecified) | 1 µg/mL (≈ 2.2 µM) | 2 µg/mL (≈ 4.41 µM) | 0.5 µg/mL (≈ 1.1 µM) | 2 µg/mL (≈ 4.41 µM) | >64 µg/mL | 0.125 µg/mL (≈ 0.275 µM) | 0.125 µg/mL (≈ 0.275 µM) | 4.81 µM | > 30 µM | 25 µg/mL (≈ 55.1 µM) | 16 µg/mL | 0.25 µg/mL (≈ 0.551 µM) | 2 µg/mL | 0.25 µg/mL (≈ 0.551 µM) | 26.5 µM | 2 µg/mL (≈ 4.41 µM) | >64 µg/mL | 2 µg/mL (≈ 4.41 µM) | 0.5 µg/mL (≈ 1.1 µM) | 0.06 µg/mL (≈ 0.132 µM) | remaining at 1 h [8]: 73.4%; remaining at 2 h [11]: 47.1%; half-life [14]: 1.85 h; MIC (Candida albicans [15]): 1 µg/mL (≈ 2.2 µM)
2 | Cc1ccc(C(=O)C(Cn2ccnc2)NC(=O)c2ccc(-c3ccc(Cl)cc3)s2)cc1 (stereo unspecified) | 0.25 µg/mL (≈ 0.556 µM) | 0.25 µg/mL (≈ 0.556 µM) | 1 µg/mL (≈ 2.22 µM) | 1 µg/mL (≈ 2.22 µM) |  | < 0.03 µg/mL | < 0.03 µg/mL | 16.1 µM | > 30 µM | 0.125 µg/mL (≈ 0.278 µM) | 8 µg/mL | 1 µg/mL (≈ 2.22 µM) | 1 µg/mL | 0.5 µg/mL (≈ 1.11 µM) | 19.1 µM | 0.5 µg/mL (≈ 1.11 µM) | >64 µg/mL | 1 µg/mL (≈ 2.22 µM) | 0.5 µg/mL (≈ 1.11 µM) | < 0.03 µg/mL | Activity [17]: 3.2%; Activity [18]: 31.02%; Activity (Candida albicans [19]): Dose-Dependent Effect; remaining at 1 h [8]: 93.1%; Activity [20]: 42.91%; remaining at 2 h [11]: 89.5%; Activity [21]: 5.06%; Activity (Candida albicans [22]): 2 log10CFU/ml; Activity (Candida albicans [23]): Dose-Dependent Effect; Activity [24]: 8.64%; half-life [14]: > 4.8 h; MIC (Candida albicans [15]): 1 µg/mL (≈ 2.22 µM)
3 | CCC(C)n1ncn(-c2ccc(N3CCN(c4ccc(OCC5COC(Cn6cncn6)(c6ccc(Cl)cc6Cl)O5)cc4)CC3)cc2)c1=O (stereo unspecified) [ITRACONAZOLE] | 0.125 µg/mL (≈ 0.177 µM) |  |  |  | >64 µg/mL | 0.03 µg/mL (≈ 0.0425 µM) | 0.03 µg/mL (≈ 0.0425 µM) | > 30 µM | > 30 µM | 16 µg/mL (≈ 22.7 µM) | 32 µg/mL | 0.125 µg/mL (≈ 0.177 µM) | 16 µg/mL | 0.125 µg/mL (≈ 0.177 µM) | > 30 µM |  | >64 µg/mL |  | 0.125 µg/mL (≈ 0.177 µM) | 0.03 µg/mL (≈ 0.0425 µM) | 
4 | OC(Cn1cncn1)(Cn1cncn1)c1ccc(F)cc1F [FLUCONAZOLE] | 4 µg/mL (≈ 13.1 µM) | > 64 µg/mL | > 64 µg/mL | > 64 µg/mL | >64 µg/mL | 1 µg/mL (≈ 3.27 µM) | 0.5 µg/mL (≈ 1.63 µM) | > 30 µM | > 30 µM | > 64 µg/mL | >64 µg/mL | 8 µg/mL (≈ 26.1 µM) | 32 µg/mL | 4 µg/mL (≈ 13.1 µM) | > 30 µM | > 64 µg/mL | >64 µg/mL | > 64 µg/mL | 2 µg/mL (≈ 6.53 µM) | 0.5 µg/mL (≈ 1.63 µM) | Activity [25]: 29.02%; Activity [26]: 34.42%; Activity [27]: 22.35%; Activity [28]: 3.15%; Activity [29]: 4.21%; MIC (Candida albicans [15]): > 64 µg/mL
